Source: ChEMBL document CHEMBL4689842, “EUbOPEN Chemogenomics Library wave 1” (2021)

System: U2OS
Experiment: Multiplex assay against U2OS
Assay type: toxicity, cell-based
Settings: human
Outline: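 Live cells carried four stains from seeding: Hoechst33342, BioTracker Green Microtubule Cytoskeleton Dye, MitoTracker Red and Annexin V Alexa Fluor 680. They were imaged on a CQ1 microscope at 37°C and 5% CO2 after compound addition. Using CellPathfinder machine-learning gating, cells were split into Hoechst high-intensity objects or normal cells, normal cells into healthy, pyknosed or fragmented nuclei, and pyknosed cells into mitotic or apoptotic; tubulin, mitochondrial-mass and membrane-permeability phenotypes are per cents of healthy-nucleus cells.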

[1] = 12 h, 1 µM, compound concentration 1 uM, replicate 1
[2] = 12 h, 1 µM, compound concentration 1 uM, replicate 2
[3] = 12 h, 10 µM, compound concentration 10 uM, replicate 1
[4] = 12 h, 10 µM, compound concentration 10 uM, replicate 2
[5] = 24 h, 1 µM, compound concentration 1 uM, replicate 1
[6] = 24 h, 1 µM, compound concentration 1 uM, replicate 2
[7] = 24 h, 10 µM, compound concentration 10 uM, replicate 1

COc1ccc(NS(=O)(=O)c2sc3ccc(Cl)cc3c2C)cc1N1CCNCC1.Cl
Population Apoptotic (%) [1]: 57%
Population Fragmented Nuclei (%) [1]: 12%
Population Healthy Nuclei (%) [1]: 74%
Population Hoechst High Intensity Objects (%) [1]: 6%
Population Membrane Permeable-Phenotype (%) [1]: 6%
Population Mitochondria Different-Phenotype (%) [1]: 11%
Population Mitotic Cells (%) [1]: 42%
Population Normal (%) [1]: 93%
Population Pyknosed Nuclei (%) [1]: 12%
Population Tubulin-Different-Phenotype (%) [1]: 10%
Total Cell Count [1]: 172
Population Apoptotic (%) [2]: 28%
Population Fragmented Nuclei (%) [2]: 13%
Population Healthy Nuclei (%) [2]: 69%
Population Hoechst High Intensity Objects (%) [2]: 12%
Population Membrane Permeable-Phenotype (%) [2]: 0%
Population Mitochondria Different-Phenotype (%) [2]: 26%
Population Mitotic Cells (%) [2]: 71%
Population Normal (%) [2]: 87%
Population Pyknosed Nuclei (%) [2]: 16%
Total Cell Count [2]: 69
Population Apoptotic (%) [3]: 43%
Population Fragmented Nuclei (%) [3]: 12%
Population Healthy Nuclei (%) [3]: 57%
Population Hoechst High Intensity Objects (%) [3]: 5%
Population Membrane Permeable-Phenotype (%) [3]: 29%
Population Mitochondria Different-Phenotype (%) [3]: 97%
Population Mitotic Cells (%) [3]: 56%
Population Normal (%) [3]: 94%
Population Pyknosed Nuclei (%) [3]: 30%
Population Tubulin-Different-Phenotype (%) [3]: 97%
Total Cell Count [3]: 162
Population Apoptotic (%) [4]: 61%
Population Fragmented Nuclei (%) [4]: 14%
Population Healthy Nuclei (%) [4]: 56%
Population Hoechst High Intensity Objects (%) [4]: 4%
Population Membrane Permeable-Phenotype (%) [4]: 25%
Population Mitochondria Different-Phenotype (%) [4]: 100%
Population Mitotic Cells (%) [4]: 38%
Population Normal (%) [4]: 95%
Population Pyknosed Nuclei (%) [4]: 29%
Population Tubulin-Different-Phenotype (%) [4]: 94%
Total Cell Count [4]: 49
Population Apoptotic (%) [5]: 52%
Population Healthy Nuclei (%) [5]: 76%
Population Hoechst High Intensity Objects (%) [5]: 5%
Population Membrane Permeable-Phenotype (%) [5]: 3%
Population Mitochondria Different-Phenotype (%) [5]: 10%
Population Mitotic Cells (%) [5]: 48%
Population Normal (%) [5]: 95%
Population Pyknosed Nuclei (%) [5]: 13%
Population Tubulin-Different-Phenotype (%) [5]: 6%
Total Cell Count [5]: 174
Population Apoptotic (%) [6]: 33%
Population Fragmented Nuclei (%) [6]: 10%
Population Healthy Nuclei (%) [6]: 77%
Population Hoechst High Intensity Objects (%) [6]: 3%
Population Membrane Permeable-Phenotype (%) [6]: 5%
Population Mitochondria Different-Phenotype (%) [6]: 13%
Population Mitotic Cells (%) [6]: 66%
Population Normal (%) [6]: 96%
Population Pyknosed Nuclei (%) [6]: 12%
Population Tubulin-Different-Phenotype (%) [6]: 5%
Total Cell Count [6]: 67
Population Apoptotic (%) [7]: 61%
Population Fragmented Nuclei (%) [7]: 17%
Population Healthy Nuclei (%) [7]: 51%
Population Hoechst High Intensity Objects (%) [7]: 7%
Population Membrane Permeable-Phenotype (%) [7]: 35%
